Source: PubChem
F508del corr – CFTR F508del correction in bronchial cells; CFBE cells, YFP halide quenching; stimulated with forskolin plus potentiator P3; % fluorescence drop versus neutral controls; activity (quench increase), % at 7.58 µM; 0.36% of 350,000 active; AID 720511;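 active means mean added fluorescence quench of at least 8% versus neutral control, with both replicates also reaching 8%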;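 further: cells transiently co-express mutant CFTR-F508del with the halide-sensitive YFP; corrector assay measuring rescue of mutant channel to the surface after 24 h compound exposure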
Xi reactivation – reactivates the inactive X chromosome in mouse fibroblasts. XiGFP mouse fibroblasts, % GFP-positive cells imaging, 3 d; cells co-treated with 5-aza-dC sensitizer; scaled so ellipticine positive control = 100%. 0.055% of 360,000 active. activation, % at 7.58 µM;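 active means mean normalized replicate activation at least 10% and every replicate at or above 10%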
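System: 68-5-11 XiGFP fibroblast line | Buffer or medium: DMEM containing 5-aza-dC | Compound: Single point | Times: Compounds 3 days, fix/stain 15 min at room temperature | Benchmarks: Positive control ellipticine, 6 µM final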
E-sel inducer – E-selectin induction on HUVECs; AID 686992; activation, % at 7.58 µM; P16581; HUVEC E-selectin immunofluorescence imaging; normalized: neutral wells 0, TNF-alpha wells 100; 0.37% of 260,000 active;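 active means mean E-selectin-positive cell signal at least 10% of the positive control, reached in at least 60% of replicates, without over 20% cell loss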
Target sequence (P16581 whole entry, looked up): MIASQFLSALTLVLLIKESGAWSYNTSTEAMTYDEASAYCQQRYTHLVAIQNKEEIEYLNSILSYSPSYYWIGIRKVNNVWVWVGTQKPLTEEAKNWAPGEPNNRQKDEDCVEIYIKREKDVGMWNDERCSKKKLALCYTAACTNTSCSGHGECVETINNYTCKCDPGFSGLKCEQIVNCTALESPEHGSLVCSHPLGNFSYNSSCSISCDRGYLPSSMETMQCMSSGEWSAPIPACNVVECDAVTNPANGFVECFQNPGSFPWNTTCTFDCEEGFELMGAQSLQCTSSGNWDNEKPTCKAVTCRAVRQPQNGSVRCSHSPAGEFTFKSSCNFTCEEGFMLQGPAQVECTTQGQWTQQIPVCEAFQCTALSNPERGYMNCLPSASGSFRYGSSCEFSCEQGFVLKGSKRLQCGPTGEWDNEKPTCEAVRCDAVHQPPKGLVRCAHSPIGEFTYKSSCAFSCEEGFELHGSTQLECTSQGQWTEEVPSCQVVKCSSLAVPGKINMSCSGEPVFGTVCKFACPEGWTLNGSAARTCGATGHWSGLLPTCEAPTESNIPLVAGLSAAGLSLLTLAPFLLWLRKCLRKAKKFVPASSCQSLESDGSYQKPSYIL
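assay system = HUVEC, human umbilical vein endothelial cells | input = 3,000 HUVEC seeded per well | medium = EGM-2 growth medium on 0.1% gelatin-coated wells | dosing = one compound dose added by pin transfer | signal = immunofluorescence imaging | read-out basis = % PE-positive cells | control set = TNF-alpha, DMSO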
A number is an active result; i = inactive; nt = no result shown. An excerpt weighted towards active compounds, which were near 0.61% of everything screened.

SMILES	F508del corr	Xi reactivation	E-sel inducer
COc1ccccc1C#Cc1ccc2c(c1)O[C@H](CN(C)Cc1cccnc1)[C@H](C)CN([C@@H](C)CO)S2(=O)=O	8.2	i	i
C[C@@H]1CN([C@@H](C)CO)C(=O)Cc2cc(NS(=O)(=O)c3ccc(Cl)cc3)ccc2O[C@@H]1CN(C)C(=O)NC1CCCCC1	i	i	i
C[C@H](CO)N1C[C@H](C)[C@H](CN(C)Cc2ccc(Oc3ccccc3)cc2)Oc2c(NC(=O)C3CCOCC3)cccc2C1=O	i	i	168
C[C@@H]1CN([C@@H](C)CO)C(=O)Cc2cc(NS(=O)(=O)c3cccs3)ccc2O[C@@H]1CN(C)S(=O)(=O)c1ccc(Cl)cc1	i	i	i
O=C(NCCc1ccccc1)c1ccc(S(=O)(=O)N2CCCCC2)cc1	i	i	i
CCOc1ccc(C)cc1S(=O)(=O)n1cnc2ccccc21	9.9	i	nt
N#Cc1ccc(NCC(=O)N2CCN(S(=O)(=O)c3ccccc3)CC2)cc1	i	i	i
COc1cc2sc(-c3ccccc3OC)c(-c3ccc(O)cc3)c2cc1OC	i	i	i
CC(=O)Nc1cccc(-c2ccnc3c2CC(C)(C(=O)NCc2cccc(Cl)c2)O3)c1 (centres undefined)	i	i	i
CC(C)NC(=O)Nc1cccc2c1O[C@@H](CN(C)Cc1ccccc1)[C@@H](C)CN([C@@H](C)CO)C2=O	i	i	i
COc1ccc2c(c1)c(CC(=O)OCC(=O)O)c(C)n2C(=O)c1ccc(Cl)cc1	8.5	i	i
C=CCN=c1scc(-c2ccc(F)cc2)n1/N=C/c1ccccn1	i	i	i
COc1ccc2cc(-c3ccccc3)ncc2c1	i	i	i
C[C@@H]1CN([C@@H](C)CO)C(=O)c2cccc(NC(=O)CCCCCC(=O)Nc3ccccc3N)c2O[C@@H]1CN(C)Cc1ccc(Cl)c(Cl)c1	i	i	i
CC(C)NC(=O)Nc1cccc2c1O[C@H](CN(C)Cc1ccc3c(c1)OCO3)[C@H](C)CN([C@@H](C)CO)C2=O	i	i	i
C[C@H](CO)N1C[C@H](C)[C@H](CN(C)Cc2ccc(C(F)(F)F)cc2)Oc2ccc(NC(=O)Cc3cn(C)c4ccccc34)cc2CC1=O	i	i	228.3
COC(=O)c1cc(S(=O)(=O)NCC2CCN(Cc3ccc(F)cc3)CC2)c[nH]1	i	i	nt
COc1ccc(NC(=O)Nc2cccc3c2O[C@H](CN(C)C(=O)NC2CCCCC2)[C@H](C)CN([C@@H](C)CO)C3=O)cc1	i	i	i
C[C@H](CO)N1C[C@H](C)[C@H](CN(C)Cc2ccc(C(F)(F)F)cc2)Oc2ccc(NS(=O)(=O)c3ccccc3)cc2CC1=O	i	i	i
COc1ccc(NC(=O)N(C)C[C@@H]2Oc3cc(C#CCC(C)C)ccc3S(=O)(=O)N([C@H](C)CO)C[C@@H]2C)cc1	9.2	i	i
N#Cc1c(-c2ccccc2F)cc(C2CC2)nc1SCC(=O)c1cccs1	nt	60	nt
C[C@H]1CN([C@@H](C)CO)C(=O)Cc2cc(NS(C)(=O)=O)ccc2O[C@@H]1CN(C)Cc1ccncc1	i	i	449.3
C[C@@H]1CN([C@H](C)CO)C(=O)Cc2cc(NS(=O)(=O)c3ccc(F)cc3)ccc2O[C@H]1CN(C)S(=O)(=O)c1ccc(Cl)cc1	i	i	29
CCOC(=O)CSc1nc(C2CC2)cc(-c2ccc(Cl)cc2)c1C#N	nt	i	i
C[C@@H]1CN([C@@H](C)CO)C(=O)c2cc(N(C)C)ccc2O[C@@H]1CN(C)C(=O)NC1CCCCC1	i	i	i
SMILES	F508del corr	Xi reactivation	E-sel inducer
COc1cccc(C#Cc2cnc3c(c2)C(=O)N([C@@H](C)CO)C[C@@H](C)[C@@H](CN(C)C(=O)C2CCOCC2)O3)c1	i	i	i
CNC[C@@H]1Oc2c(NC(=O)Nc3c(C)noc3C)cccc2C(=O)N([C@@H](C)CO)C[C@@H]1C	i	i	i
Cc1noc(C)c1NC(=O)Nc1ccc2c(c1)CC(=O)N([C@@H](C)CO)C[C@@H](C)[C@@H](CN(C)S(=O)(=O)c1ccccc1)O2	i	i	i
COc1ccc(S(=O)(=O)N(C)C[C@H]2Oc3ccc(NC(=O)Nc4ccc5c(c4)OCO5)cc3CC(=O)N([C@@H](C)CO)C[C@@H]2C)cc1	i	i	i
Cc1cc(C(=O)Nc2ccc(Cl)cc2)n(-c2ccccc2)n1	i	i	41.1
Cc1ccc(OCC(=O)Nc2ccc3c(c2)C(=O)NC3=O)cc1	i	i	i
O=C(CN1CCOCC1)N[C@@H]1CC[C@H](CCNC(=O)C2CCCCC2)O[C@H]1CO	i	i	i
CCN1C(=O)[C@@H]2Cc3c([nH]c4ccccc34)C(c3cc(OC)c(OC)c(OC)c3)N2C1=S (some centres undefined)	i	26	i
CCCNC(=O)N1CC2(CCN(C(=O)C3CCCC3)CC2)c2c([nH]c3cc(OC)ccc23)[C@H]1CO	i	i	i
COc1ccccc1S(=O)(=O)N[C@@H]1C=C[C@@H](CC(=O)NCc2cc(F)cc(F)c2)O[C@@H]1CO	i	i	i
C[C@H]1CC=CC[C@H](c2ccc(F)cc2)NC(=O)[C@H](C)N(C)C(=O)c2ccccc2O1 (mixture of isomers)	nt	i	nt
Cc1noc(C)c1S(=O)(=O)Nc1ccc2c(c1)C(=O)N([C@H](C)CO)C[C@@H](C)[C@@H](CN(C)Cc1ccc3c(c1)OCO3)O2	i	i	44
